A short description of data set [1]: In vitro half life at pH 7.4 and 37 degrees C. The data set is classed as ADME. As to conditions: buffer. In a few lines:
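Prodrug, added as 0.5 mM DMSO stock (10 μL into 1 mL), incubated in PBS pH 7.4 at 37 °C. Release of parent drug followed by RP-HPLC. t1/2 is the time to 50% release of parent drug. Means ± SEM of three experiments.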

A short description of data set [2]: Bioavailability. The class given is ADME, organism-based. As to conditions: eutheria, in vivo. In a few lines: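 Rat intraduodenal dosing (dose equivalent to 10 mg/kg parent drug, 50% PEG or saline, 1 mL/kg). Plasma parent drug measured by RP-HPLC over 8 h. Bioavailability is the ratio of mean AUC0–8 (×10) against intravenous parent drug at 1 mg/kg in ethanol cosolvent via femoral vein (n = 2).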

The nature of data set [3]: T max was determined. The data set is classed as ADME. In outline:
(§1)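 Male Sprague–Dawley rats (240–300 g, n = 5 or 3), fasted overnight, given the agent intraduodenally via duodenal cannula at a dose equivalent to 10 mg/kg parent drug, in 50% PEG (8000) or saline, 1 mL/kg. Arterial blood taken at 5 min–8 h. Plasma was ethyl acetate extracted and the parent drug quantified by RP-HPLC (UV 202 nm). Cmax/Tmax from mean profiles; AUC0–8 by linear trapezoidal rule.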

The nature of data set [4]: Area under curve (AUC) was determined. The data set is classed as ADME. Further details: concentration or dose not given beside the values. In a few lines:
as §1

Data set [5] is described as follows: C max was determined. The data set is classed as ADME, organism-based. As to conditions: in vivo. In outline:
as §1

Results on twelve molecules are retold here after ChEMBL document CHEMBL1145089, “Development of water-soluble prodrugs of the HIV-1 protease inhibitor KNI-727: importance of the conversion time for higher gastrointestinal absorption of prodrugs based on spontaneous chemical cleavage” (J Med Chem, 2003).

Usually half-life stands for the time needed for the level to fall by half in the phase considered. `CCCNC(=O)CCC(=O)O[C@H](C(=O)N1CSC(C)(C)[C@H]1C(=O)NC(C)(C)C)[C@H](Cc1ccccc1)NC(=O)COc1c(C)cccc1C` showed a half-life in data set [1] of 922 min.
In general, bioavailability refers to dose-corrected exposure relative to a reference, in per cent. By Tmax is commonly meant the time at which the peak concentration occurs. As usually defined, the AUC is concentration integrated over time. By Cmax is commonly meant the maximum level reached in the sampled fluid or tissue. For `Cc1cccc(C)c1OCC(=O)N[C@@H](Cc1ccccc1)[C@H](O)C(=O)N1CSC(C)(C)[C@H]1C(=O)NC(C)(C)C`, the bioavailability in data set [2] was 15.8%. Further, the Tmax in data set [3] is 5 min. The molecule further had an AUC in data set [4] of 3580 ng·h/mL. This molecule also came in with a Cmax in data set [5] of 1230 ng/mL.
In data set [1], `Cc1cccc(C)c1OCC(=O)N[C@@H](Cc1ccccc1)[C@H](OC(=O)CCCC(=O)NCCN)C(=O)N1CSC(C)(C)[C@H]1C(=O)NC(C)(C)C.Cl` returned a half-life of 1240 min. In data set [2], this molecule registered a bioavailability of 9.4%. Further, the Tmax in data set [3] was 60 min. In data set [4], this molecule showed an AUC of 2130 ng·h/mL. The molecule further showed a Cmax in data set [5] of 460 ng/mL.
In data set [1], `Cc1cccc(C)c1OCC(=O)N[C@@H](Cc1ccccc1)[C@H](OC(=O)CCC(=O)NCCN)C(=O)N1CSC(C)(C)[C@H]1C(=O)NC(C)(C)C.Cl` displayed a half-life of 12.7 min. In addition, the bioavailability in data set [2] is 17.5%. Also, the Tmax in data set [3] was 240 min. Moreover, in data set [4], the AUC came to 3980 ng·h/mL. Also, in data set [5], the Cmax turned out to be 650 ng/mL.
As to `Cc1cccc(C)c1OCC(=O)N[C@@H](Cc1ccccc1)[C@H](OC(=O)CCC(=O)NCc1ccccn1)C(=O)N1CSC(C)(C)[C@H]1C(=O)NC(C)(C)C.Cl`, in data set [1], the half-life is 48.5 min.
With `Cc1cccc(C)c1OCC(=O)N[C@@H](Cc1ccccc1)[C@H](OC(=O)CCC(=O)NCCCN1CCOCC1)C(=O)N1CSC(C)(C)[C@H]1C(=O)NC(C)(C)C.Cl`, the half-life in data set [1] came to 79.5 min. This molecule also displayed a bioavailability in data set [2] of 6.9%. The Tmax in data set [3] was 30 min. Besides, the AUC in data set [4] is 1570 ng·h/mL. This molecule gave a Cmax in data set [5] of 410 ng/mL.
On the same counts, the results for `Cc1cccc(C)c1OCC(=O)N[C@@H](Cc1ccccc1)[C@H](OC(=O)CCC(=O)NCCN1CCOCC1)C(=O)N1CSC(C)(C)[C@H]1C(=O)NC(C)(C)C.Cl` are 40.3 min, 23.1%, 30 min, 5250 ng·h/mL and 1890 ng/mL.
On the same counts, the results for `Cc1cccc(C)c1OCC(=O)N[C@@H](Cc1ccccc1)[C@H](OC(=O)CCC(=O)NCc1cccnc1)C(=O)N1CSC(C)(C)[C@H]1C(=O)NC(C)(C)C.Cl` are 35.4 min, 26.4%, 30 min, 6000 ng·h/mL and 1370 ng/mL.
On to `Cc1cccc(C)c1OCC(=O)N[C@@H](Cc1ccccc1)[C@H](OC(=O)CCC(=O)NCCN1CCCCC1)C(=O)N1CSC(C)(C)[C@H]1C(=O)NC(C)(C)C.Cl`, for which the half-life in data set [1] was 3.6 min.
In data set [1], `Cc1cccc(C)c1OCC(=O)N[C@@H](Cc1ccccc1)[C@H](OC(=O)CCCC(=O)NCCN1CCOCC1)C(=O)N1CSC(C)(C)[C@H]1C(=O)NC(C)(C)C.Cl` came in with a half-life of 2060 min. Besides, in data set [2], the bioavailability amounted to 5.4%. Besides, the Tmax in data set [3] is 30 min. For the same molecule, the AUC in data set [4] came out at 1230 ng·h/mL. In addition, in data set [5], the Cmax amounted to 480 ng/mL.
On the same counts, the results for `Cc1cccc(C)c1OCC(=O)N[C@@H](Cc1ccccc1)[C@H](OC(=O)CCC(=O)NCCN1CCCC1)C(=O)N1CSC(C)(C)[C@H]1C(=O)NC(C)(C)C.Cl` are 7.9 min, 16.1%, 15 min, 3650 ng·h/mL and 840 ng/mL.
The matching figures for `Cc1cccc(C)c1OCC(=O)N[C@@H](Cc1ccccc1)[C@H](OC(=O)CCC(=O)NCc1ccncc1)C(=O)N1CSC(C)(C)[C@H]1C(=O)NC(C)(C)C.Cl`: 34.9 min, 29%, 30 min, 6570 ng·h/mL and 1620 ng/mL.
